How the values were obtained:
[1] = biological target: Cyclin-dependent kinase 5/CDK5 activator 1 (Homo sapiens, UniProt Q00535); assay: Inhibition of human recombinant CDK5/ p25 expressed in bacterial expression system using histone H1 as substrate in presence of ATP measured after 30 mins by ADP-Glo assay
[2] = Selectivity index, ratio of CC50 for human MRC5 cells to IC50 for amastigote stage of Leishmania braziliensis (MHOM/BR/75/M2903b) infected in mouse RAW264.7 cells; type: toxicity, cell-based; conditions: read-out: Ratio CC50/IC50
How it was run: (§1)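 Selectivity index is CC50 on RAW 264.7 or MRC-5 cells divided by IC50 on intracellular amastigotes.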

CDK2/Cyclin A2 = CDK2/Cyclin A2 (Homo sapiens, UniProt P24941); assay: Inhibition of human CDK2/ cyclinA using histone H1 as substrate in presence of ATP measured after 30 mins by ADP-Glo assay; type: protein-complex assay
[3] = Selectivity index, ratio of CC50 for human MRC5 cells to IC50 for amastigote stage of Leishmania infantum (MHOM/FR/2008/LEM5700) infected in mouse RAW264.7 cells; type: toxicity, cell-based; conditions: read-out: Ratio CC50/IC50; how it was run: as §1
[4] = Toxicity against Galleria mellonella larva assessed as cuticular darkening at 50 mg/kg measured for 7 days; type: organism-based; conditions: in vivo, 168 h, time 7 day
How it was run: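 G. mellonella larvae (6th stage, 260–320 mg), groups of ten. Injected in the 4th left pro-leg with 10 μL at 10–50 mg/kg; controls got PBS/DMSO (DMSO <40%). Kept in the dark at 37 °C. Survival and cuticular darkening scored daily for 7 days; death taken as no movement on stimulus. Kaplan-Meier with log-rank test; two independent experiments.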

[5] = biological target: Dual specificity protein kinase CLK1 (Mus musculus, UniProt P22518); assay: Inhibition of recombinant mouse CLK1 expressed in bacteria using GRSRSRSRSRSR as substrate in presence of ATP measured after 30 mins by ADP-Glo assay
Leishmania donovani = assay: Antileishmanial activity against amastigote stage of Leishmania donovani (MHOM/ET/67/HU3) infected in mouse RAW264.7 cells assessed as reduction in parasitic proliferation measured by SYBR Green 1 dye based fluorescence assay; type: functional, organism-based; conditions: MHOM/ET/67/HU3, RAW264.7
How it was run: (§2)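 RAW 264.7 macrophages seeded at 100,000 cells/well in DMEM with 10% heat-inactivated FBS, 24 h at 37 °C, 5% CO₂. Infected with plateau-phase promastigotes (parasite:macrophage 16:1) for 24 h. Compounds serially diluted, final 391 nM–100 μM. Amastigote viability read by SYBR Green I after lysis and 3 freeze-thaw cycles. IC50 by nonlinear regression against excipient-treated controls. Miltefosine reference.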

[6] = biological target: Serine/threonine-protein kinase pim-1 (Homo sapiens, UniProt P11309); assay: Inhibition of recombinant human PIM1 expressed in bacteria using histone H1 as substrate in presence of ATP measured after 30 mins by ADP-Glo assay; conditions: 0.5 h
Leishmania braziliensis = assay: Antileishmanial activity against amastigote stage of Leishmania braziliensis (MHOM/BR/75/M2903b) infected in mouse RAW264.7 cells assessed as reduction in parasitic proliferation measured by SYBR Green 1 dye based fluorescence assay; type: functional, organism-based; how it was run: as §2
Leishmania infantum = assay: Antileishmanial activity against amastigote stage of Leishmania infantum (MHOM/FR/2008/LEM5700) infected in mouse RAW264.7 cells assessed as reduction in parasitic proliferation measured by SYBR Green 1 dye based fluorescence assay; type: functional, organism-based; conditions: MHOM/FR/2008/LEM5700, RAW264.7; how it was run: as §2
Leishmania amazonensis = assay: Antileishmanial activity against amastigote stage Leishmania amazonensis (MHOM/BR/73/M2269) infected in mouse RAW264.7 cells assessed as reduction in parasitic proliferation measured by SYBR Green 1 dye based fluorescence assay; type: functional, organism-based; conditions: MHOM/BR/73/M2269, RAW264.7; how it was run: as §2
[7] = Selectivity index, ratio of CC50 for mouse RAW264.7 cells to IC50 for amastigote stage of Leishmania amazonensis (MHOM/BR/73/M2269) infected in mouse RAW264.7 cells; type: toxicity, cell-based; conditions: read-out: Ratio CC50/IC50; how it was run: as §1
CDK9/cyclin T1 [8] = biological target: T1, CDK9/cyclin T1 (Homo sapiens, UniProt P50750); assay: Inhibition of human recombinant CDK9/CyclinT expressed in baculovirus infected Sf9 cells using YSPTSPSYSPTSPSYSPTSPSKKK as substrate in presence of ATP measured after 30 mins by ADP-Glo assay
[9] = biological target: T2, Dual specificity tyrosine-phosphorylation-regulated kinase 1A (Rattus norvegicus, UniProt Q63470); assay: Inhibition of recombinant rat DYRK1A (1 to 499 ) expressed in bacterial expression system using KKISGRLSPIMTEQ as substrate in presence of ATP measured after 30 mins by ADP-Glo assay; conditions: 0.5 h
Aurora kinase B [10] = biological target: T3, Aurora kinase B (Homo sapiens, UniProt Q96GD4); assay: Inhibition of recombinant human AURKB expressed in baculovirus infected Sf9 cells using MBP as substrate in presence of ATP measured after 30 mins by ADP-Glo assay; conditions: sf9, 0.5 h
[11] = Selectivity index, ratio of CC50 for human MRC5 cells to IC50 for amastigote stage of Leishmania donovani (MHOM/ET/67/HU3) infected in mouse RAW264.7 cells; type: toxicity, cell-based; conditions: read-out: Ratio CC50/IC50; how it was run: as §1
[12] = biological target: Receptor-interacting serine/threonine-protein kinase 3 (Homo sapiens, UniProt Q9Y572); assay: Inhibition of recombinant human RIPK3 expressed in baculovirus infected Sf9 cells using MBP as substrate in presence of [gamma-33P]ATP by radiometric assay
Aurora kinase B [13] = biological target: T3, Aurora kinase B; assay: Inhibition of recombinant human AURKB expressed in baculovirus infected Sf9 cells using MBP as substrate in presence of [gamma-33P]ATP measured by radiometric assay
CDK9/cyclin T1 [14] = biological target: T1, CDK9/cyclin T1; assay: Inhibition of human recombinant CDK9/CyclinT expressed in baculovirus infected Sf9 cells using YSPTSPSYSPTSPSYSPTSPSKKK as substrate in presence of [gamma-33P]ATP by radiometric assay
[15] = biological target: T2, Dual specificity tyrosine-phosphorylation-regulated kinase 1A; assay: Inhibition of recombinant rat DYRK1A (1 to 499 ) expressed in bacterial expression system using KKISGRLSPIMTEQ as substrate in presence of [gamma-33P]ATP measured by radiometric assay
[16] = Inhibition of recombinant Leishmania major CK1.2 expressed in bacterial expression system using RRKHAAIGSpAYSITA as substrate in presence of [gamma-33P]ATP by radiometric assay
[17] = Selectivity index, ratio of CC50 for mouse RAW264.7 cells to IC50 for amastigote stage of Leishmania braziliensis (MHOM/BR/75/M2903b) infected in mouse RAW264.7 cells; type: toxicity, cell-based; conditions: read-out: Ratio CC50/IC50; how it was run: as §1
[18] = Cytotoxicity against human MRC5 cells assessed as reduction in cell viability measured after 96 hrs by resazurin assay; type: cell-based
How it was run: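 Human MRC-5 fibroblasts grown in RPMI 1640 with 10% FBS. Exposed to 100, 10 and 1 μM in triplicate for 96 h. Then 10 μL of 700 μM resazurin added for 4 h and fluorescence read. Value is the mean of triplicates.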

[19] = Selectivity index, ratio of CC50 for mouse RAW264.7 cells to IC50 for amastigote stage of Leishmania infantum (MHOM/FR/2008/LEM5700) infected in mouse RAW264.7 cells; type: toxicity, cell-based; conditions: read-out: Ratio CC50/IC50; how it was run: as §1
[20] = Cytotoxicity against mouse RAW264.7 cells assessed as reduction in cell growth measured after 48 hrs by SYBR Green 1 dye based fluorescence assay
How it was run: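 RAW 264.7 cells seeded at 100,000 cells/well in DMEM with 10% FBS, 24 h at 37 °C, 5% CO₂. Two-fold serial dilutions, final 49 nM–100 μM, for 48 h. Growth read by SYBR Green I. CC50 by nonlinear regression. Miltefosine reference; untreated cells as growth control.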

[21] = Selectivity index, ratio of CC50 for human MRC5 cells to IC50 for amastigote stage of Leishmania amazonensis (MHOM/BR/73/M2269) infected in mouse RAW264.7 cells; type: toxicity, cell-based; conditions: read-out: Ratio CC50/IC50; how it was run: as §1
[22] = Selectivity index, ratio of CC50 for mouse RAW264.7 cells to IC50 for amastigote stage of Leishmania donovani (MHOM/ET/67/HU3) infected in mouse RAW264.7 cells; type: toxicity, cell-based; conditions: read-out: Ratio CC50/IC50; how it was run: as §1
Leishmania major = assay: Antileishmanial activity against amastigote stage of Leishmania major (MHOM/IL/81/BNI) infected in BALB/c mouse peritoneal macrophages assessed as reduction in parasitic proliferation measured after 4 days by MayGrunwald-Giemsa stain based microscopic method; type: functional, organism-based; conditions: Peritoneal macrophage, 96 h
How it was run: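 BALB/c peritoneal macrophages on glass slides, 1.5×10⁵ cells/mL in RPMI 1640 with 15% FBS, 24 h attachment. Infected with stationary-phase promastigotes (1.5×10⁶/mL) for 24 h at 37 °C, 5% CO₂. Washed, then exposed 4 days to 100, 10, 1, 0.1 μM (DMSO ≤1% final). Methanol-fixed, May-Grunwald-Giemsa stained, amastigotes counted in 100 macrophages per duplicate well. IC50 from amastigotes/macrophage. Run twice.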

[23] = Selectivity index, ratio of CC50 for mouse RAW264.7 cells to IC50 for amastigote stage of Leishmania major (MHOM/IL/81/BNI) infected in BALB/c mouse peritoneal macrophages; type: toxicity; conditions: read-out: Ratio CC50/IC50; how it was run: as §1
[24] = Selectivity index, ratio of CC50 for human MRC5 cells to IC50 for amastigote stage of Leishmania major (MHOM/IL/81/BNI) infected in BALB/c mouse peritoneal macrophages; type: toxicity; conditions: read-out: Ratio CC50/IC50; how it was run: as §1

Cyclin-dependent kinase 5/CDK5 activator 1, sequence (Q00535 whole entry): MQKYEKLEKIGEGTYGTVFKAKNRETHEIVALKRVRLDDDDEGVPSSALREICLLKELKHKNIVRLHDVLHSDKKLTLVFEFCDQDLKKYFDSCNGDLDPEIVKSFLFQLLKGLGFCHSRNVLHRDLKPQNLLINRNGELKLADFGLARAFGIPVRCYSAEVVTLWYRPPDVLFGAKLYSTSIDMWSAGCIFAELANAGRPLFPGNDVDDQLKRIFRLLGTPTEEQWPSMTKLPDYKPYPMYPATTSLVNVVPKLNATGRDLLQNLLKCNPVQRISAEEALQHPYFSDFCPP
Cyclin-dependent kinase 5/CDK5 activator 1, sequence (Q15078 whole entry, further chain): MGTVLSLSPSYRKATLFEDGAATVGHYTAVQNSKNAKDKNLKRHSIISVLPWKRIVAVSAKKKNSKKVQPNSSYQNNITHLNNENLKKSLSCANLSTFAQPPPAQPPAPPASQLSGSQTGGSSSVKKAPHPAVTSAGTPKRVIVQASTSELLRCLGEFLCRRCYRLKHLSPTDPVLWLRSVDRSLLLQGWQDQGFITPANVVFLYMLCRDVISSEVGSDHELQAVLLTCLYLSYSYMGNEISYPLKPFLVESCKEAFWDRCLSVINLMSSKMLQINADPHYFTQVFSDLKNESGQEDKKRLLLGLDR
T3 sequence (Q96GD4 whole entry): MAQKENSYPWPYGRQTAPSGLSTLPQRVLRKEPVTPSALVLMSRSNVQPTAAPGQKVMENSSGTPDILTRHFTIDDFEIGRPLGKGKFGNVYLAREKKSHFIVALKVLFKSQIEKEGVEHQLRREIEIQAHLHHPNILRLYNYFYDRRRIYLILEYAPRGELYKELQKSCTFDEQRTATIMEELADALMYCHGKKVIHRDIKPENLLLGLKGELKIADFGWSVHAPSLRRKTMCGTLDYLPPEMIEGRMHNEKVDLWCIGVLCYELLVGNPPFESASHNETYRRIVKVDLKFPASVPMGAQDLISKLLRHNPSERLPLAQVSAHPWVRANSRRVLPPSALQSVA
Dual specificity protein kinase CLK1, sequence (P22518 whole entry): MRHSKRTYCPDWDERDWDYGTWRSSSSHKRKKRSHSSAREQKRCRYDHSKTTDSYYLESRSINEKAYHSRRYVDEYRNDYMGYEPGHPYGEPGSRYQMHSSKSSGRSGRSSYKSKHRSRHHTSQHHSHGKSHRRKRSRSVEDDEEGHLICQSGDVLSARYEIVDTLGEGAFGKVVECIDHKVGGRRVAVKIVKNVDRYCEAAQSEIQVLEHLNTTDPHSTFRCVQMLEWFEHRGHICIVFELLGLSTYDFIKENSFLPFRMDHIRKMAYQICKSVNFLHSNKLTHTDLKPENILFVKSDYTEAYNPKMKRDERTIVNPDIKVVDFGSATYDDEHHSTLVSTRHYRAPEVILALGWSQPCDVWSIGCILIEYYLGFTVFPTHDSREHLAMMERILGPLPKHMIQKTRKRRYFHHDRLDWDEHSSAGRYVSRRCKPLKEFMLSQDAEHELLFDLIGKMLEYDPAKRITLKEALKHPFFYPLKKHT
T1 sequence (O60563 whole entry): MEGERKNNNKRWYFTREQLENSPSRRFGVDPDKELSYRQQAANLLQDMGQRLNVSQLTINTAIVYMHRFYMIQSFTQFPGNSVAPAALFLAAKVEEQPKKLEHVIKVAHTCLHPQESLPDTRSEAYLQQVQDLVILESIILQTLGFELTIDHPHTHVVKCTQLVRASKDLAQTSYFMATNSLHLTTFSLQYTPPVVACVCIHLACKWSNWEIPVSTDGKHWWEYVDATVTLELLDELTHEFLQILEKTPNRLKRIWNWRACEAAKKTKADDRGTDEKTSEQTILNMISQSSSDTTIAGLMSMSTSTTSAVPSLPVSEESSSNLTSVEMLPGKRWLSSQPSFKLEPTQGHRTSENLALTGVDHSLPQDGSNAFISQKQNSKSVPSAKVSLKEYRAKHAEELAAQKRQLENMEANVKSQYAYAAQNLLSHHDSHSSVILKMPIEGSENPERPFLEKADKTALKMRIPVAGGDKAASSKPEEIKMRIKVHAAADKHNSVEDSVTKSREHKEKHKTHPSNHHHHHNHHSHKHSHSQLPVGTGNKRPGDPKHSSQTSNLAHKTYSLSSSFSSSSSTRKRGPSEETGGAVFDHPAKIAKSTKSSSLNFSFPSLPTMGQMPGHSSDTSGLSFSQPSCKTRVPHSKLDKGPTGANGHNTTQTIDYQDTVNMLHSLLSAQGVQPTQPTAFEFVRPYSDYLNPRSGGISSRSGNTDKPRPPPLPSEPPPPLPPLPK
T1 sequence (P50750 whole entry): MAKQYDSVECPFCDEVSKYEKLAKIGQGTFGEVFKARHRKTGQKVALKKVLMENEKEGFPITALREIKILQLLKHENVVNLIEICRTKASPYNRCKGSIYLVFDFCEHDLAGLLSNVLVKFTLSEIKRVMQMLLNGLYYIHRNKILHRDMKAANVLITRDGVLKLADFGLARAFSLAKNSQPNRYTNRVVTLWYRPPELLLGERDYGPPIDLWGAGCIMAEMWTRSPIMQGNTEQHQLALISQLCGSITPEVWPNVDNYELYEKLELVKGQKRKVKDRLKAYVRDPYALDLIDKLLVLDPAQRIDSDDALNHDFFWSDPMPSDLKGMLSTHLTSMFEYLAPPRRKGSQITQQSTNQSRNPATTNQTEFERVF
Serine/threonine-protein kinase pim-1, sequence (P11309 whole entry): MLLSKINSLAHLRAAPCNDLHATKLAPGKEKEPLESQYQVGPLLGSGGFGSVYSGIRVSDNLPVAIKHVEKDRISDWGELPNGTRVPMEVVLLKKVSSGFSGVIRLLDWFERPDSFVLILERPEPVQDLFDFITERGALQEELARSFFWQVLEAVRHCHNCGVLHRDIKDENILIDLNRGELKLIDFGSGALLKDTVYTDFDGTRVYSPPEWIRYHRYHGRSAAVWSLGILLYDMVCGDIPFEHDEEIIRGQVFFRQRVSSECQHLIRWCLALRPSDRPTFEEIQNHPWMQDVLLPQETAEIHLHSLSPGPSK
Receptor-interacting serine/threonine-protein kinase 3, sequence (Q9Y572 whole entry): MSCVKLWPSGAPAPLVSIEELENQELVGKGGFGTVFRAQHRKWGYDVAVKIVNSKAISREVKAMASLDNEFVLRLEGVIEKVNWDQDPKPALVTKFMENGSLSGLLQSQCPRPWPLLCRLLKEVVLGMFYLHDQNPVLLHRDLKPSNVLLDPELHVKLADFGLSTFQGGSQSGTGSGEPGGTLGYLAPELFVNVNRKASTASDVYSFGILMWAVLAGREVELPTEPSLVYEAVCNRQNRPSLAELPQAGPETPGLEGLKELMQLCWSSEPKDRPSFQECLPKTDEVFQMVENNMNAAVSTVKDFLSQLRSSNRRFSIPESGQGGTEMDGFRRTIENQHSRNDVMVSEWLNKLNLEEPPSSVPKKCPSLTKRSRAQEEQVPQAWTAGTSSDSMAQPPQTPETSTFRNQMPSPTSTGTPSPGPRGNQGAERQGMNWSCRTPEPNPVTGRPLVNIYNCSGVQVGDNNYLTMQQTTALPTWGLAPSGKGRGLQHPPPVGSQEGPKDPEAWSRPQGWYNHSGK

SMILES	IC50 [1] [µM]	selectivity ratio [2]	IC50 (CDK2/Cyclin A2) [µM]	selectivity ratio [3]	Activity [4]	IC50 [5] [µM]	IC50 (Leishmania donovani) [µM]	inhibition (INH) [6]	IC50 (Leishmania braziliensis) [µM]	IC50 (Leishmania infantum) [µM]	IC50 (Leishmania amazonensis) [µM]	selectivity ratio [7]	IC50 (CDK9/cyclin T1 [8]) [µM]	inhibition (INH) [9]	inhibition (INH) (Aurora kinase B [10])	selectivity ratio [11]	other results
CN(C)c1nccn2c(-c3ccncc3)c(-c3ccc(F)cc3)nc12	> 10	1.7	> 10	7.8	Non-Toxic	> 10	2.74	Not Active	57.9	12.8	28.4	1.5	> 10	Not Active	Not Active	36.5	–
CN(C)c1nccn2c(-c3cncnc3)c(-c3ccc(F)cc3)nc12	> 10	4.4	> 10	–	Non-Toxic	> 10	> 50	Not Active	22.8	> 50	> 50	–	> 10	Not Active	Not Active	–	–
CN(C)c1nccn2c(-c3cnn(C)c3)c(-c3ccc(F)cc3)nc12	> 10	4	> 10	38.5	Non-Toxic	> 10	1.27	Not Active	> 25	2.6	> 25	0.6	> 10	Not Active	Not Active	78.7	–
CN(C)c1nccn2c(-c3ccc4[nH]ncc4c3)c(-c3ccc(F)cc3)nc12	> 10	2	> 10	2	Non-Toxic	> 10	> 12.5	Not Active	> 12.5	12.9	> 12.5	0.6	> 10	Not Active	Not Active	2	–
CSc1nccc(-c2c(-c3ccc(F)cc3)nc3c(N)nccn23)n1	–	1.5	–	1.5	Non-Toxic	–	> 12.5	–	> 12.5	> 12.5	> 12.5	> 0.9	–	–	–	1.5	inhibition (INH) [12]: Not Active; inhibition (INH) (Aurora kinase B [13]): Not Active; IC50 (CDK9/cyclin T1 [14]): > 10 µM; IC50 [15]: 2 µM; IC50 [16]: 0.65 µM
CCCCCCCCCCCCCCCCOP(=O)([O-])OCC[N+](C)(C)C [MILTEFOSINE]	–	4.4	–	12.4	–	–	1.83	–	8.33	2.96	4.22	10.2	–	–	–	20.1	selectivity ratio [17]: 5.2; CC50 at 96 h [18]: 36.8 µM; selectivity ratio [19]: 14.5; CC50 at 48 h [20]: 43 µM; selectivity ratio [21]: 8.7; selectivity ratio [22]: 23.5; IC50 (Leishmania major): 1.44 µM; selectivity ratio [23]: 29.9; selectivity ratio [24]: 25.5
